By IC50 is commonly meant the concentration at which inhibition is half-maximal. Lower therefore signals higher potency. In general, EC50 refers to the midpoint of the concentration-response curve. By CC50 is commonly meant the concentration at which the toxic effect on the cells reaches its halfway point. The low end stands for greater toxicity to the cells, the high end for lower toxicity to the cells.

We go through 19 compounds from ChEMBL document CHEMBL2029301, “Development of a series of 3-hydroxyquinolin-2(1H)-ones as selective inhibitors of HIV-1 reverse transcriptase associated RNase H activity” (Bioorg Med Chem Lett, 2012).

Molecules are shown by their SMILES. Calls of active or inactive are those of the source. The rule behind the calls is not given here. Some results are limits rather than exact numbers.

Series [1] has as its target T1, Human immunodeficiency virus type 1 reverse transcriptase (Human immunodeficiency virus 1, UniProt Q72547). The experiment in a line: Inhibition of HIV1 reverse transcriptase RNase H activity.
For series [2], the system named is Human immunodeficiency virus 1. The experiment in a line: Antiviral activity against HIV1 infected in MT4 cells assessed as inhibition of virus-induced cytopathic effect. It is filed as functional, organism-based. The settings on record: Human immunodeficiency virus 1, MT4. A general note: Damage to the host cells serves as the signal in cytopathic effect assays.

A short description of series [3]: Cytotoxicity against human MT4 cells. It is filed as cell-based.
Series [4] has as its target T1, Human immunodeficiency virus type 1 reverse transcriptase. Nature of the series: Inhibition of HIV1 reverse transcriptase associated RNA dependent polymerase activity. Put shortly: (§1)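 Mg-dependent HIV-1 integrase and RT RNA-dependent DNA polymerase activities measured in vitro, with compounds tested at concentrations up to 250 µM.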
The target in series [5] is Human immunodeficiency virus type 1 integrase (Human immunodeficiency virus 1, UniProt Q7ZJM1). The experiment in a line: Inhibition of HIV1 integrase. Put shortly:
as §1

Series [6] concerns the target Human immunodeficiency virus type 1 reverse transcriptase (Human immunodeficiency virus 1) (UniProt Q72547). The experiment in a line: Inhibition of HIV1 reverse transcriptase RNase H activity assessed as remaining activity at 100 uM. Put shortly: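 In vitro HIV-1 RT-associated RNase H activity measured with compound at 100 µM, expressed as percentage of remaining enzyme activity.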

Series [7] has as its system Human immunodeficiency virus 1. Nature of the series: Binding affinity to HIV1 Reverse transcriptase RNase H domain p15 assessed as intrinsic fluorescence quenching at 100 uM by fluorimetry. A digest of the protocol:
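Recombinant isolated HIV-1 RT RNase H domain (p15) excited at 290 nm to maximise the tryptophan signal. Ligand binding at the active site is read as quenching of intrinsic fluorescence. HTHI (2-hydroxy-1,2,3,4-tetrahydroisoquinoline-1,3-dione) serves as positive control.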

In series [8] the target is Human immunodeficiency virus type 1 reverse transcriptase (Human immunodeficiency virus 1) (UniProt Q72547). The experiment in a line: Selectivity ratio of IC50 for HIV1 reverse transcriptase associated RNA dependent polymerase activity to IC50 for reverse transcriptase Rnase H activity.
The test system of series [9] is Human immunodeficiency virus 1. The experiment in a line: Selectivity ratio of IC50 for HIV1 integrase to IC50 for reverse transcriptase Rnase H activity.

Chain of Human immunodeficiency virus type 1 integrase (Q7ZJM1 whole entry): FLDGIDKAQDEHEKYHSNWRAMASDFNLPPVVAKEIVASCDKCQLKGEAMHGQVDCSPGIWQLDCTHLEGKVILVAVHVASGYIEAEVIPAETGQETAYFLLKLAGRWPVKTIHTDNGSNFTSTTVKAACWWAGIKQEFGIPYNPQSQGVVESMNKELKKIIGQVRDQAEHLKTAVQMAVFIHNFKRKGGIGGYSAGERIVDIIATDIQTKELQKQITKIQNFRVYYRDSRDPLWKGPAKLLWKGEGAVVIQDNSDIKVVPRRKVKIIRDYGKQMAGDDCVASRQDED

In the case of `COc1ccc(CNC(=O)c2c(O)c(=O)[nH]c3ccc(F)cc23)cc1`, the IC50 in series [1] is 19 µM; in series [4], above 250 µM; in series [5] it was above 250 µM. Besides, the EC50 in [2] was above 29 µM. Besides, the CC50 in [3] was 29 µM.

In the case of `CCOC(=O)c1c(O)c(=O)[nH]c2c(F)cccc12`, in [1], the IC50 is above 100 µM. The Activity in series [6] came out at 100%. For the same compound, the EC50 in series [2] is above 238 µM. Also, in series [3], the CC50 came out at 238 µM.

In series [1], `O=C(O)c1c(O)c(O)nc2ccccc12` came in with an IC50 of 59 µM. Further, the EC50 in series [2] is above 250 µM. This compound displayed a CC50 in [3] above 250 µM.

Compound `O=C(NCc1ccc(F)cc1)c1c(O)c(=O)[nH]c2c(F)cccc12` returned an IC50 in series [1] of 75 µM. In addition, the EC50 in series [2] is above 6.8 µM. This compound also registered a CC50 in series [3] of 8 µM.

In the case of `COc1ccc(CNC(=O)c2c(O)c(=O)[nH]c3c(F)cccc23)cc1`, the IC50 in series [1] was 74 µM. Further, in series [2], the EC50 is above 8 µM. The compound also gave a CC50 in [3] of 8 µM.

With `O=C(NCc1ccc(F)cc1)c1c(O)c(=O)[nH]c2ccccc12`, the values for the IC50 in [1], in series [4] and in [5] were 19 µM, above 250 µM and above 250 µM, respectively. Also, the 50% effective concentration (EC50) in series [2] was above 29 µM. Half-maximal cytotoxicity in series [3] (CC50) was put at 29 µM. For the same compound, the result in series [7] was Active.

Compound `CCCCCCNC(=O)c1c(O)c(=O)[nH]c2c(F)cccc12` showed an IC50 in series [1] of 49 µM. Besides, the EC50 in [2] is above 22 µM. In addition, the CC50 in [3] turned out to be 22 µM.

As for `O=C(O)c1c(O)c(=O)[nH]c2ccc(Cl)cc12`, the IC50 in series [1] is above 100 µM. The Activity in series [6] was found to be 100%. For the same compound, in series [2], the EC50 was above 250 µM. Also, the CC50 in series [3] is above 250 µM.

`CCOC(=O)c1c(O)c(=O)[nH]c2ccc(N)cc12`: in series [1], the IC50 is above 100 µM. Moreover, the Activity in series [6] stood at 100%. Moreover, in [2], the EC50 is above 250 µM. Besides, the midpoint of cytotoxicity in series [3], the CC50, lay at 250 µM.

Compound `CCOC(=O)c1c(O)c(=O)[nH]c2ccc(Cl)cc12` came in with an IC50 in series [1] above 100 µM. The Activity in series [6] is 100%. Besides, the concentration giving a half-maximal response (EC50) in series [2] is above 117 µM. The CC50 in series [3] amounted to 117 µM.

The compound `O=C(O)c1c(O)c(=O)[nH]c2ccc(F)cc12` returned an IC50 in series [1] above 100 µM. The Activity in series [6] came to 100%. For the same compound, the EC50 in series [2] was above 250 µM. The compound also showed a CC50 in series [3] of 250 µM.

With `O=C(O)c1c(O)c(=O)[nH]c2c(F)cccc12`, the IC50 in [1] is above 100 µM. For the same compound, the Activity in [6] was 88%. The EC50 in [2] is above 250 µM. Further, the CC50 in [3] is above 250 µM.

In series [1], `CCOC(=O)c1c(O)c(=O)[nH]c2ccc([N+](=O)[O-])cc12` had an IC50 of 64 µM. The EC50 in series [2] is above 118 µM. The compound also showed a CC50 in series [3] of 118 µM.

Turning to `O=c1[nH]c2ccccc2cc1O`, the Activity in [6] came to 97%. The compound further showed a CC50 in series [3] of 115 µM.

Turning to `O=C(NCc1ccc(F)cc1)c1c(O)c(=O)[nH]c2ccc(F)cc12`, the IC50 in series [1] is 22 µM; in series [4], above 250 µM; in [5], above 250 µM. The EC50 in [2] is above 24 µM. Further, the CC50 in [3] worked out at 24 µM.

Consider `O=C(O)c1c(O)c(=O)[nH]c2ccc([N+](=O)[O-])cc12`, for which, in series [1], the IC50 came to 97 µM. Moreover, in series [2], the EC50 was above 250 µM. For the same compound, the 50% cytotoxic concentration (CC50) in [3] was above 250 µM.

Compound `CCOC(=O)c1c(O)c(O)nc2ccccc12` had an IC50 in series [1] of 16 µM. Moreover, the EC50 in [2] was above 210 µM. The same compound returned a CC50 in [3] of 210 µM.

In the case of `O=C(NCc1ccc(F)cc1)c1c(O)c(=O)[nH]c2ccc(Cl)cc12`, the IC50 in series [1] was 18 µM; in series [4], above 250 µM; in series [5], above 250 µM. The EC50 in series [2] was above 28 µM. In series [3], this compound showed a CC50 of 28 µM. Moreover, the Ratio IC50 in [8] and in [9] was above 14 each time.

For `CCOC(=O)c1c(O)c(=O)[nH]c2ccc(F)cc12`, the IC50 in series [1] was above 100 µM. In addition, the Activity in series [6] was 100%. Besides, in series [2], the EC50 is above 134 µM. For the same compound, the CC50 in [3] is 134 µM.
